The test system of data set [1] is Influenza A virus. Kind of data set: Antiviral activity against Influenza A virus A/WSN/33(H1N1) infected in MDCK cells assessed as inhibition of neuraminidase activity using 2'-(4-methylumbelliferyl)-alpha-D-N-acetylneuraminic acid substrate pretreated with cells for 24 hrs followed by viral infection measured after 20 hrs by fluorescence assay. Format: functional, organism-based. The settings on record: A/WSN/1933(H1N1). Put shortly: (§1)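 MDCK cells at 1 × 10^4 cells/well in DMEM with 0.3% FBS, 1% penicillin/streptomycin and 1% DMSO. After 24 h, serially diluted compound was added for a further 24 h. Cells were infected with A/WSN/33 at 250 IU/well for 20 h at 37 °C. Supernatant was replaced with 25 μM MUNANA in 33 mM MES, pH 6.5, for 45 min at 30 °C. Reaction stopped with glycine pH 10.5/25% ethanol; fluorescence read at ex 355/em 460 nm. EC50 averaged over n ≥ 2.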

A short description of data set [2]: Cytotoxicity against MDCK cells after 10 mins by CellTiter-Glo assay. Format: cell-based, Canis lupus familiaris. The settings on record: dog. Put shortly: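 Uninfected cultures run in parallel with the MDCK neuraminidase antiviral assay. CellTiter-Glo reagent added, 10 min at room temperature, luminescence read.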
Background: Cellular ATP, detected with luciferase, serves as a proxy for viable cell number.

In data set [3] the test system is Lung. Kind of data set: Prodrug conversion in Balb/c mouse assessed as ((2R,3S,4R,5S)-5-(2-carbamoyl-3-fluoropyridin-4-yl)-3,4-dihydroxytetrahydrofuran-2-yl)methyl dihydrogen phosphate level in lung at 2 mg/kg, iv measured at 0.25 hrs post dose by LC-MS/MS analysis. Format: ADME, organism-based. Conditions: in vivo. In short, it runs like this:
(§2)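 Female Balb/c mice (N = 2), fasted overnight, given the prodrug IV at 2 mg/kg in 10% DMSO/60% PEG400/30% water. Under isoflurane anaesthesia, blood sampled at 0.25 and 2 h post dose. Parent nucleoside measured in blood; monophosphate and triphosphate measured in lung.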

Data set [4] relates to MDCK. The data set can be described thus: Prodrug conversion in MDCK cells assessed as ((2R,3S,4R,5S)-5-(2-carbamoyl-3-fluoropyridin-4-yl)-3,4-dihydroxytetrahydrofuran-2-yl)methyl tetrahydrogen triphosphate level per million cells at 50 uM after 24 hrs by LC-MS/Ms analysis. Format: ADME, cell-based, Canis lupus familiaris. Conditions: dog.
Data set [5] has as its system Lung. Kind of data set: Prodrug conversion in Balb/c mouse assessed as ((2R,3S,4R,5S)-5-(2-carbamoyl-3-fluoropyridin-4-yl)-3,4-dihydroxytetrahydrofuran-2-yl)methyl tetrahydrogen triphosphate level in lung at 2 mg/kg, iv measured at 2 hrs post dose by LC-MS/MS analysis. Format: ADME, organism-based. The settings on record: in vivo, BLD = below limit of detection. Put shortly:
as §2

The test system of data set [6] is Blood. Kind of data set: Prodrug conversion in Balb/c mouse assessed as 4-((2S,3R,4S,5R)-3,4-dihydroxy-5-(hydroxymethyl)tetrahydrofuran-2-yl)-3-fluoropicolinamide level in blood at 2 mg/kg, iv measured at 0.25 hrs post dose by LC-MS/MS analysis. Format: ADME, organism-based. The settings on record: in vivo. In short, it runs like this:
as §2

Data set [7] has as its system A549. The data set can be described thus: Prodrug conversion in human A549 cells assessed as ((2R,3S,4R,5S)-5-(2-carbamoyl-3-fluoropyridin-4-yl)-3,4-dihydroxytetrahydrofuran-2-yl)methyl tetrahydrogen triphosphate level per million cells at 50 uM after 24 hrs by LC-MS/Ms analysis. Format: ADME, cell-based. The settings on record: a549, 24 h.
In data set [8] the test system is A549. The data set can be described thus: Prodrug conversion in human A549 cells assessed as ((2R,3S,4R,5S)-5-(2-carbamoyl-3-fluoropyridin-4-yl)-3,4-dihydroxytetrahydrofuran-2-yl)methyl dihydrogen phosphate level per million cells at 50 uM after 24 hrs by LC-MS/Ms analysis. Format: ADME, cell-based. The settings on record: a549, 24 h.
Data set [9] relates to Influenza A virus. Kind of data set: Antiviral activity against Influenza A virus infected in MDCK cells. Format: functional, organism-based. Put shortly: as §1
Data set [10] relates to MDCK. The data set can be described thus: Prodrug conversion in MDCK cells assessed as ((2R,3S,4R,5S)-5-(2-carbamoyl-3-fluoropyridin-4-yl)-3,4-dihydroxytetrahydrofuran-2-yl)methyl dihydrogen phosphate level per million cells at 50 uM after 24 hrs by LC-MS/Ms analysis. Format: ADME, cell-based, Canis lupus familiaris. Conditions: dog.
In data set [11] the test system is Influenza A virus. The data set can be described thus: Antiviral activity against Influenza A virus A/WSN/33(H1N1) infected in human A549 cells. Format: functional, organism-based. Conditions: A/WSN/1933(H1N1).
Data set [12] has as its system Lung. Kind of data set: Prodrug conversion in Balb/c mouse assessed as ((2R,3S,4R,5S)-5-(2-carbamoyl-3-fluoropyridin-4-yl)-3,4-dihydroxytetrahydrofuran-2-yl)methyl dihydrogen phosphate level in lung at 2 mg/kg, iv measured at 2 hrs post dose by LC-MS/MS analysis. Format: ADME, organism-based. The settings on record: in vivo. Put shortly: as §2
Data set [13] deals with Influenza A virus. The data set can be described thus: Antiviral activity against Influenza A virus A/WSN/33(H1N1) infected in NHBE cells. Format: functional, organism-based. Conditions: A/WSN/1933(H1N1).
The subject of data set [14] is Blood. Kind of data set: Prodrug conversion in Balb/c mouse assessed as 4-((2S,3R,4S,5R)-3,4-dihydroxy-5-(hydroxymethyl)tetrahydrofuran-2-yl)-3-fluoropicolinamide level in blood at 2 mg/kg, iv measured at 2 hrs post dose by LC-MS/MS analysis. Format: ADME, organism-based. The settings on record: in vivo. Put shortly:
as §2

Data set [15] can be described thus: Prodrug conversion in NHBE cells assessed as ((2R,3S,4R,5S)-5-(2-carbamoyl-3-fluoropyridin-4-yl)-3,4-dihydroxytetrahydrofuran-2-yl)methyl tetrahydrogen triphosphate level per million cells at 50 uM after 24 hrs by LC-MS/Ms analysis. Format: ADME, cell-based. The settings on record: human.
Data set [16] is described as follows: Prodrug conversion in NHBE cells assessed as ((2R,3S,4R,5S)-5-(2-carbamoyl-3-fluoropyridin-4-yl)-3,4-dihydroxytetrahydrofuran-2-yl)methyl dihydrogen phosphate level per million cells at 50 uM after 24 hrs by LC-MS/Ms analysis. Format: ADME, cell-based. The settings on record: human.
Data set [17] deals with Lung. The data set can be described thus: Prodrug conversion in Balb/c mouse assessed as ((2R,3S,4R,5S)-5-(2-carbamoyl-3-fluoropyridin-4-yl)-3,4-dihydroxytetrahydrofuran-2-yl)methyl tetrahydrogen triphosphate level in lung at 2 mg/kg, iv measured at 0.25 hrs post dose by LC-MS/MS analysis. Format: ADME, organism-based. The settings on record: in vivo. Put shortly: as §2

For data set [18], the system named is A549. Kind of data set: Drug metabolism in human A549 cells assessed as nucleoside triphosphate formation at 50 uM after 24 hrs by LC-MS/Ms analysis. Format: ADME, cell-based. The settings on record: a549, 24 h, BLD = below limit of detection.
Data set [19] relates to A549. The data set can be described thus: Drug metabolism in human A549 cells assessed as ((2R,3S,4R,5S)-5-(2-carbamoyl-3-fluoropyridin-4-yl)-3,4-dihydroxytetrahydrofuran-2-yl)methyl dihydrogen phosphate level per million cells at 50 uM after 24 hrs by LC-MS/Ms analysis. Format: ADME, cell-based. The settings on record: a549, 24 h.
Data set [20] is described as follows: Drug metabolism in NHBE cells assessed as ((2R,3S,4R,5S)-5-(2-carbamoyl-3-fluoropyridin-4-yl)-3,4-dihydroxytetrahydrofuran-2-yl)methyl dihydrogen phosphate level per million cells at 50 uM after 24 hrs by LC-MS/Ms analysis. Format: ADME, cell-based. Conditions: human.
Data set [21] relates to A549. Kind of data set: Drug metabolism in human A549 cells assessed as ((2R,3S,4R,5S)-5-(2-carbamoyl-3-fluoropyridin-4-yl)-3,4-dihydroxytetrahydrofuran-2-yl)methyl tetrahydrogen triphosphate level per million cells at 50 uM after 24 hrs by LC-MS/Ms analysis. The settings on record: a549, 24 h. Format: ADME, cell-based.
The nature of data set [22]: Drug metabolism in NHBE cells assessed as ((2R,3S,4R,5S)-5-(2-carbamoyl-3-fluoropyridin-4-yl)-3,4-dihydroxytetrahydrofuran-2-yl)methyl tetrahydrogen triphosphate level per million cells at 50 uM after 24 hrs by LC-MS/Ms analysis. Format: ADME, cell-based. Conditions: human.
Data set [23] concerns MDCK. Kind of data set: Drug metabolism in MDCK cells assessed as ((2R,3S,4R,5S)-5-(2-carbamoyl-3-fluoropyridin-4-yl)-3,4-dihydroxytetrahydrofuran-2-yl)methyl dihydrogen phosphate level per million cells at 50 uM after 24 hrs by LC-MS/Ms analysis. Format: ADME, cell-based, Canis lupus familiaris. The settings on record: dog.
The test system of data set [24] is MDCK. The data set can be described thus: Drug metabolism in MDCK cells assessed as ((2R,3S,4R,5S)-5-(2-carbamoyl-3-fluoropyridin-4-yl)-3,4-dihydroxytetrahydrofuran-2-yl)methyl tetrahydrogen triphosphate level per million cells at 50 uM after 24 hrs by LC-MS/Ms analysis. Format: ADME, cell-based, Canis lupus familiaris. Conditions: dog.

What is called EC50 is the concentration that produces a half-maximal response. One may read the CC50 as the concentration at which the toxic effect on the cells reaches its halfway point. Read a low CC50 as greater toxicity to the cells. On to `NC(=O)c1nc(F)cn([C@@H]2O[C@H](CO)[C@@H](O)[C@H]2O)c1=O`, for which, in data set [1], the EC50 is 2.2 µM. This compound came in with a CC50 at 10 min in [2] greater than 400 µM.
As to `CC(C)(C)C(=O)OCOP(=O)(OCOC(=O)C(C)(C)C)OC[C@H]1O[C@@H](c2ccnc(C(N)=O)c2F)[C@H](O)[C@@H]1O`, the Drug metabolism is reported as 1764 nM in data set [3]; 179 pmol in data set [4]; “BLD” in data set [5]; 1436 nM in data set [6]; 5 pmol in data set [7]; 74 pmol in data set [8]. Also, the Drug metabolism in data set [10] is given as 248 pmol; in data set [12], 792 nM; in [14], 422 nM; in data set [15], 7.22 pmol; in [16], 113 pmol; in data set [17], less than 60 nM. Besides, the 50% effective concentration (EC50) stood at 5.8 µM in data set [9], 34.7 µM in data set [11], 5.8 µM in [1] and 57.5 µM in [13]. This compound displayed a half-maximal cytotoxic concentration (CC50) at 10 min in data set [2] greater than 400 µM.
Regarding `NC(=O)c1cc([C@@H]2O[C@H](CO)[C@@H](O)[C@H]2O)ccn1`, the Drug metabolism result in data set [18] was “BLD”.
As to `NC(=O)c1nccc([C@@H]2O[C@](F)(CO)[C@@H](O)[C@H]2O)c1F`, the EC50 in data set [1] is 98 µM. The CC50 at 10 min in data set [2] stood at 185 µM. In data set [18], the Drug metabolism result is “BLD”.
On the same counts, the results for `NC(=O)c1nccc([C@@H]2O[C@H](CO)[C@@H](O)[C@H]2O)n1` are 8.7 µM, greater than 200 µM and “BLD”.
Consider `NC(=O)c1nccc([C@@H]2O[C@H](CO)[C@@H](O)[C@H]2O)c1F`, for which the EC50 stood at 1.9 µM in data set [9], 52 µM in data set [11], 1.9 µM in data set [1] and 29.5 µM in [13]. Also, the Drug metabolism in data set [19] came to 41 pmol; in data set [20], 262 pmol; in data set [21], 11.6 pmol; in data set [22] it was 21.6 pmol; in [23], 48.5 pmol; in data set [24], 192 pmol. In data set [2], this compound showed a CC50 at 10 min greater than 400 µM.
Take `NC(=O)c1nccc([C@@H]2O[C@H](CO)[C@@H](O)[C@H]2O)c1Cl`: the Drug metabolism entry in [18] is on record as “BLD”.
As to `NC(=O)c1nc(F)cnc1O` [FAVIPIRAVIR], the EC50 in data set [1] is 2.7 µM. In addition, the CC50 at 10 min in data set [2] was greater than 400 µM.

The record behind these values is ChEMBL document CHEMBL3817756, “Synthesis and Anti-Influenza Activity of Pyridine, Pyridazine, and Pyrimidine C-Nucleosides as Favipiravir (T-705) Analogues” (J Med Chem, 2016).
